{"data": "Measurements collected from several papers", "effect on": "cell growth or viability", "note": "Lines come from different studies, so protocols differ."}
{"SMILES": "S=P1(C2CCCCC2)CCCCC1", "cell line": "HCT-116", "method": "MTT", "time": "72 h", "endpoint": "IC50", "result": "> 100 µM"}
{"SMILES": "O=C(Nc1ccc(Cl)cc1)Nc1cccc(-c2cn(Cc3ccc(Br)cc3)nn2)c1", "cell line": "PC-9", "method": "CCK-8", "tested at": "50 µM", "time": "72 h", "endpoint": "viability", "result": "128%"}
{"SMILES": "O=C1[O][Pt]2([NH][C@@H]3CCCC[C@H]3[NH]2)[O]C1=O", "cell line": "HCT-116", "method": "MTT", "endpoint": "IC50", "result": "0.8 µM"}
{"SMILES": "C#CCn1c(C(=O)/C=C/c2ccc(F)cc2)nc2ccccc21", "cell line": "HCT-116", "method": "LDH", "time": "48 h", "endpoint": "IC50", "result": "6.51 µM"}
{"SMILES": "O=C1CCC(N2C(=O)c3cccc4c(Cc5cnn(C6CCN(C(=O)C7(O)CCC7)CC6)c5)ccc2c34)C(=O)N1 (centres unmarked)", "cell line": "NCI-H929", "endpoint": "IC50", "result": "7e-06 µM"}
{"SMILES": "N.N.[Cl][Pt][Cl]", "cell line": "HCT-116", "method": "MTT", "time": "24 h", "endpoint": "IC50", "result": "255 µM"}
{"SMILES": "N.N.[Cl][Pt][Cl]", "cell line": "WSUDLCL2", "method": "ATP luminescence", "tested at": "10 µM", "time": "72 h", "endpoint": "inhibition", "result": "100%"}
{"SMILES": "Fc1ccc2c(-c3nc(Cc4ccccc4)cs3)nn(Cc3ccc(Cl)cc3Cl)c2c1", "cell line": "HCT-116", "time": "48 h", "endpoint": "IC50", "result": "67.6 µM"}
{"SMILES": "N.N.[Cl][Pt][Cl]", "cell line": "SK-OV-3", "method": "MTT", "time": "72 h", "endpoint": "IC50", "result": "43.8 µM"}
{"SMILES": "N.N.[Cl][Pt][Cl]", "cell line": "HCT-116", "method": "MTT", "time": "72 h", "endpoint": "IC50", "result": "8.2 µM"}
{"SMILES": "N.N.[Cl][Pt][Cl]", "cell line": "HCT-116", "method": "MTT", "time": "48 h", "endpoint": "IC50", "result": "13.3 µM"}
